In paper PMC11489580 (Scientific Reports, 2024):

Key:
RAW 264.7 cells [1] = assay: Real-time cell proliferation by Incucyte; format: cell-based, murine; settings: RAW 264.7, 72 h
How it was run: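 Growth curves were recorded by live-cell IncuCyte imaging of RAW 264.7 cells treated with test compounds over 72 h, and analysed in IncuCyte. Mean ± s.d. of three independent experiments.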

[2] = biological target: His-tagged rM1M2 HuR protein / 5'-Bi-TNF ARE probe (Homo sapiens, UniProt Q15717); assay: Homogeneous Time-Resolved Fluorescence; format: binding
How it was run: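 His-tagged HuR M1M2 (20 nM) incubated with a biotinylated 26-nt TNF ARE RNA probe (50 nM), donor/acceptor beads and test compound (0.01–100 µM); DMSO control; protein hook point determined beforehand. HTRF signal was normalised to DMSO and fitted by nonlinear regression with a one-site model to give IC50. Mean ± s.d. of three independent experiments.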

[3] = Kinetic solubility by LC-MS in PBS with DMSO; format: physicochemical; settings: 20% DMSO
RAW 264.7 cells [4] = assay: Cell cycle analysis, propidium iodide FACS; format: cell-based, murine; settings: 2 / TM7n and 5 / TM11 at 10 µM and 20 µM, respectively, 48 h
How it was run: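 RAW 264.7 cells seeded at 250.000 cells/mL and exposed to test compound for 48 h, then fixed in 70% ethanol and stained with propidium iodide for flow cytometry. Controls were serum-free starvation for 24 h (G0/G1 block) and nocodazole for 2 h (G2/M block). Mean ± s.d. of three independent experiments.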

[5] = system: LPS-stimulated RAW264.7 cells; assay: Cxcl10 secretion by ELISA; format: cell-based, murine; settings: co-treatment LPS 1 µg/mL and TM 10 µM, 6 h
How it was run: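 RAW264.7 seeded at 200.000 cells/mL and given LPS 1 µg/mL. Test compound (10 µM) or DMSO was either co-added for 6 h, or added after 2 h of LPS for a further 4 h. Supernatant was diluted 1:2 for mouse CXCL10 sandwich ELISA (TMB, 605 nm). pg/mL was normalised to crystal violet cell counts and expressed as % of LPS + DMSO; mean ± s.d., three independent experiments.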

[6] = system: RAW264.7 murine macrophages; assay: OZblue cell viability assay; format: cell-based; settings: Mus musculus, RAW264.7, 48 h, read-out: IC50 cell viability
How it was run: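 RAW264.7 murine macrophages exposed for 48 h to test compound at 1 to 50 µM. Viability was read with the OZblue reagent and IC50 taken from the concentration–response. Mean ± s.d. of three independent experiments.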

[7] = biological target: rM1M2_HuR (first two RRM domains of human HuR) / 5'-DY681-labeled AU-rich RNA probe (Homo sapiens, UniProt Q15717); assay: RNA Electrophoretic Mobility Shift Assay; format: binding
How it was run: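 Human HuR RRM1-2 (rM1M2) was expressed in E. coli BL21. Protein (3.7 nM) was incubated 20 min with 1 nM 5′-DY681-labelled 26-nt AU-rich RNA and DMSO or test compound (15 µM screen; 0.01–25 µM dose–response). Samples ran on 4% native polyacrylamide at 80 V, 1.5 h, and were scanned for DY681. IC50 came from titration curves of band quantification.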

[8] = system: LPS-stimulated RAW264.7 cells; assay: qRT-PCR of LPS-induced genes; format: cell-based, murine; settings: co-treatment LPS 1 µg/mL and TM 10 µM, 6 h
RAW 264.7 cells [9] = assay: Apoptosis: caspase 3 cleavage; format: cell-based, murine; settings: RAW 264.7, 48 h, 15 µM (western blot, Annexin V)
How it was run: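 RAW 264.7 cells seeded at 50,000 cells/mL and co-treated 48 h with test compound plus CellEvent caspase-3/7 reagent, imaged every 4 h by IncuCyte. For the western blot and Annexin V: 48 h with 15 µM test compound or DMSO. Controls were staurosporin 1 µM ± QVD 10 µM for 4 h. Blots probed for caspase 3, PARP and β-actin. Annexin V-FITC/PI staining was read by flow cytometry as fold change vs DMSO.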

rM1M2_HuR (first two RRM domains of human HuR) / 5'-DY681-labeled AU-rich RNA probe, sequence (Q15717 20-186 limits assumed): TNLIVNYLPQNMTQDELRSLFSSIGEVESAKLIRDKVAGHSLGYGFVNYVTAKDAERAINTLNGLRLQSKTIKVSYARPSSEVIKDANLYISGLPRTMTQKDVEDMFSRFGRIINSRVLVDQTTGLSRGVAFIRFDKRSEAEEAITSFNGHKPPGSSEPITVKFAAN
His-tagged rM1M2 HuR protein / 5'-Bi-TNF ARE probe, sequence (Q15717 20-186 limits assumed): as above

| SMILES | proliferation rate (real-time growth) (RAW 264.7 cells [1]) | IC50 [2] | solubility relative to 2 / TM7n or 1 / TM6a [3] | cell cycle distribution (RAW 264.7 cells [4]) | Cxcl10 level in supernatant [5] | IC50 [6] | IC50 [7] | inhibitory effect on HuR-RNA complex formation (REMSA screen) ([7]; TMs at 15 µM, 3.7 nM rM1M2_HuR, 1 nM RNA probe) | expression of LPS-induced readout genes (Cxcl10, Fas, Nos2, Il1β) [8] | activation of apoptosis (caspase 3, PARP cleavage, Annexin V) (RAW 264.7 cells [9]) |
| --- | --- | --- | --- | --- | --- | --- | --- | --- | --- | --- |
| O=C1C=Cc2c(c(-c3ccco3)cn2S(=O)(=O)c2ccccc2)C1=O [5 / TM11, 3-(furan-2-yl)-1-(phenylsulfonyl)-1 H-indole-4,5-dione] | dose-dependent decrease in proliferation rate | 680 nM | ten times more soluble | accumulation of the cells in the S and G2/M phases | downregulation of its level | 15000 nM | 770 nM | greatest inhibitory effect | ability to counteract the effect of LPS stimulation | did not observe the activation of the apoptotic machinery |
| Cc1occ2c1C(=O)c1c(O)ccc(O)c1C2 [MS-444, reference compound] | – | – | – | – | – | – | – | – | – | absence of apoptotic effect |
